Reference: ChEMBL document CHEMBL4316659, “Selective Antiproliferative Withanolides from Species in the Genera Eriolarynx and Deprea” (J Nat Prod, 2019)

Key:
A549 = test: Antiproliferative activity against human A549 cells incubated for 48 hrs by SRB assay; format: functional; conditions: A549, 48 h
Procedure, shortened: (§1)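 Cells kept in RPMI 1640 with 5% FBS and 2 mM L-glutamine at 37 °C under 5% CO2. Seeded at 2500 (A549, HBL-100, HeLa, SW1573) or 5000 (T-47D, WiDr, BJ-hTERT) cells/well and left 24 h. Compounds added as serial dilutions (0.01−100 μM) for 48 h. SRB staining read at 530 and 620 nm. GI50 calculated by NCI formulas. Mean of at least two independent experiments ± SD.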

HBL-100 = test: Antiproliferative activity against human HBL100 cells incubated for 48 hrs by SRB assay; format: functional; conditions: HBL-100, 48 h; procedure, shortened: as §1
HeLa = test: Antiproliferative activity against human HeLa cells incubated for 48 hrs by SRB assay; format: functional; procedure, shortened: as §1
SW1573 [1] = test: Antiproliferative activity against human SW1573 cells incubated for 48 hrs by SRB assay; format: functional; conditions: SW1573, 48 h; procedure, shortened: as §1
T47D = test: Antiproliferative activity against human T47D cells incubated for 48 hrs by SRB assay; format: functional; procedure, shortened: as §1
WiDr = test: Antiproliferative activity against human WiDr cells incubated for 48 hrs by SRB assay; format: functional; procedure, shortened: as §1
[2] = Antiproliferative activity against human hTERT-BJ cells incubated for 48 hrs by SRB assay; format: cell-based; procedure, shortened: as §1
[3] = Ratio of GI50 for antiproliferative activity against human hTERT-BJ cells incubated for 48 hrs by SRB assay to GI50 for antiproliferative activity against human A549 cells incubated for 48 hrs by SRB assay
Procedure, shortened: (§2)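 Selectivity is GI50 in the nontumor BJ-hTERT fibroblasts divided by GI50 in each tumor line. All values come from the same 48 h SRB assay, with 0.01−100 μM serial dilutions.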

[4] = Ratio of GI50 for antiproliferative activity against human hTERT-BJ cells incubated for 48 hrs by SRB assay to GI50 for antiproliferative activity against human HBL100 cells incubated for 48 hrs by SRB assay; procedure, shortened: as §2
[5] = Ratio of GI50 for antiproliferative activity against human hTERT-BJ cells incubated for 48 hrs by SRB assay to GI50 for antiproliferative activity against human HeLa cells incubated for 48 hrs by SRB assay; format: toxicity, cell-based; conditions: hTERT-BJ cells versus HeLa cells, read-out: RatioGI50; procedure, shortened: as §2
[6] = Ratio of GI50 for antiproliferative activity against human hTERT-BJ cells incubated for 48 hrs by SRB assay to GI50 for antiproliferative activity against human SW1573 cells incubated for 48 hrs by SRB assay; format: toxicity, cell-based; conditions: hTERT-BJ cells versus SW1573 cells, read-out: RatioGI50; procedure, shortened: as §2
[7] = Ratio of GI50 for antiproliferative activity against human hTERT-BJ cells incubated for 48 hrs by SRB assay to GI50 for antiproliferative activity against human T47D cells incubated for 48 hrs by SRB assay; format: toxicity, cell-based; conditions: hTERT-BJ cells versus T47D cells, read-out: RatioGI50; procedure, shortened: as §2
[8] = Ratio of GI50 for antiproliferative activity against human hTERT-BJ cells incubated for 48 hrs by SRB assay to GI50 for antiproliferative activity against human WiDr cells incubated for 48 hrs by SRB assay; format: toxicity, cell-based; conditions: hTERT-BJ cells versus WiDr cells, read-out: RatioGI50; procedure, shortened: as §2
SW1573 [9] = test: Antiproliferative activity against human SW1573 cells incubated for 48 hrs in absence of P-gp and CYP3A4/5 inhibitor verapamil by SRB assay; format: functional; conditions: SW1573, 48 h
Procedure, shortened: (§3)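 Wild-type SW1573 (2500 cells/well) and P-gp-overexpressing SW1573/Pgp (5000 cells/well) in RPMI 1640 with 5% FBS. Seeded 24 h, then exposed 48 h to serial dilutions (0.01−100 μM) with or without 10 μM verapamil (final) in the medium. Paclitaxel and vinblastine were reference drugs. SRB read at 530/620 nm. GI50 by NCI formulas, mean of at least two independent experiments ± SD.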

SW1573 [10] = test: Antiproliferative activity against human SW1573 cells over-expressing P-gp incubated for 48 hrs in absence of P-gp and CYP3A4/5 inhibitor verapamil by SRB assay; format: functional; conditions: SW1573, 48 h; procedure, shortened: as §3
SW1573 [11] = test: (§4) Resistance factor, ratio of GI50 for Antiproliferative activity against human SW1573 cells over-expressing P-gp incubated for 48 hrs in absence of P-gp and CYP3A4/5 inhibitor verapamil by SRB assay to GI50 for antiproliferative activity against human SW1573 cells incubated for 48 hrs in absence of P-gp and CYP3A4/5 inhibitor verapamil by SRB assay; format: functional
Procedure, shortened: (§5)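 Resistance factor is GI50 in SW1573/Pgp divided by GI50 in wild-type SW1573. Both come from 48 h SRB assays, run with 10 μM verapamil (final) or without it.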

SW1573 [12] = test: Antiproliferative activity against human SW1573 cells incubated for 48 hrs in presence of P-gp and CYP3A4/5 inhibitor verapamil by SRB assay; format: functional; conditions: SW1573, 48 h; procedure, shortened: as §3
SW1573 [13] = test: Antiproliferative activity against human SW1573 cells over-expressing P-gp incubated for 48 hrs in presence of P-gp and CYP3A4/5 inhibitor verapamil by SRB assay; format: functional; conditions: SW1573, 48 h; procedure, shortened: as §3
SW1573 [14] = test: as §4, with “presence” for “absence”; format: functional; procedure, shortened: as §5

GI50 (A549) [µM] | GI50 (HeLa) [µM] | GI50 (SW1573 [1]) [µM] | GI50 (T47D) [µM] | GI50 (SW1573 [9]) [µM] | GI50 (SW1573 [10]) [µM] | GI50 (SW1573 [12]) [µM] | GI50 (SW1573 [13]) [µM] | SMILES | GI50 (HBL-100) [µM] | GI50 (WiDr) [µM] | GI50 at 48 h [2] [µM] | RatioGI50 [3] | RatioGI50 [4] | selectivity ratio at 48 h [5] | selectivity ratio at 48 h [6] | selectivity ratio at 48 h [7] | selectivity ratio at 48 h [8] | RatioGI50 (SW1573 [11]) | RatioGI50 (SW1573 [14])
2.8 | 2.5 | 2.4 | 4.7 | 2.1 | 2.3 | 3.9 | 1.7 | CCO[C@@H]1O[C@@](C)([C@H]2CC(C)=C(C)C(=O)O2)[C@H]2CC[C@H]3[C@@H]4[C@@H](O)C=C5[C@@H](O)C=CC(=O)[C@]5(C)[C@H]4CC[C@]123 | 3.2 | 6.1 | > 10 | 2 - 10 | 2 - 10 | 2 to 10 | 2 to 10 | 2 to 10 | 2 to 10 | 1.1 | 0.4
> 10 | 3.3 | 4.4 | 6.4 | 4.1 | 4.5 | 5.5 | 2.7 | C[C@]12C(=O)C=CC=C1[C@H](O)[C@H]1O[C@]3([C@@H]4C[C@]5(C)C(=O)O[C@H]4C[C@@]5(C)O)CC[C@@]4(O3)[C@H]1[C@@H]2CC[C@]4(C)O | > 10 | > 10 | 5.3 |  |  |  |  |  |  | 1.1 | 0.5
> 10 | > 10 | > 10 | > 10 |  |  |  |  | C[C@]12C(=O)C=CCC1=C[C@H]1O[C@]3([C@@H]4C[C@]5(C)C(=O)O[C@H]4C[C@@]5(C)O)CC[C@@]4(O3)[C@H]1[C@@H]2CC[C@]4(C)O | > 10 | > 10 | > 10 | 2 - 10 | 2 - 10 | 2 to 10 | 2 to 10 | 2 to 10 | 2 to 10 |  | 
> 10 | > 10 | > 10 | > 10 |  |  |  |  | C[C@]1(O)CC[C@H]2[C@H]3[C@H](O[C@]4([C@@H]5C[C@]6(C)C(=O)O[C@H]5C[C@@]6(C)O)CC[C@@]31O4)[C@@H](O)[C@]13O[C@H]1C=CC(=O)[C@]23C | > 10 | > 10 |  |  |  | 2 to 10 | 2 to 10 | 2 to 10 | 2 to 10 |  | 
> 10 | > 100 | > 10 | > 10 |  |  |  |  | CC1=C(C)C(=O)O[C@@H]([C@]2(C)OC(O)[C@@]34CC[C@H]5[C@@H](CC=C6CC=CC(=O)[C@@]65C)[C@](O)(CC[C@H]23)O4)C1 (stereo not given in full) | > 10 | > 10 |  |  |  | 2 to 10 | 2 to 10 | 2 to 10 | 2 to 10 |  | 
> 10 | > 10 | > 10 | > 10 |  |  |  |  | CC1=C(C)C(=O)O[C@@H]([C@]2(C)OC(O)[C@]34CC[C@H]5[C@@H]([C@H](O)C=C6CC=CC(=O)[C@@]65C)[C@@H]3CC[C@H]24)C1 (stereo not given in full) | > 10 | > 10 |  |  |  | 2 to 10 | 2 to 10 | 2 to 10 | 2 to 10 |  | 
> 10 | > 10 | > 10 | > 10 |  |  |  |  | CC1=C(C)C(=O)O[C@@H]([C@](C)(O)[C@H]2CC[C@H]3[C@@H]4[C@@H](O)C=C5[C@@H](O)C=CC(=O)[C@]5(C)[C@H]4CC[C@]23CO)C1 | > 10 | > 10 |  |  |  | 2 to 10 | 2 to 10 | 2 to 10 | 2 to 10 |  | 
> 10 | > 10 | > 10 | > 10 |  |  |  |  | CC1=C(CO)C(=O)O[C@@H]([C@]2(C)OC(O)[C@@]34CC[C@H]5[C@@H](CC=C6CC=CC(=O)[C@@]65C)[C@](O)(CC[C@H]23)O4)C1 (stereo not given in full) | > 10 | > 10 |  |  |  | 2 to 10 | 2 to 10 | 2 to 10 | 2 to 10 |  | 
> 10 | > 10 | > 10 | > 10 |  |  |  |  | C[C@]12C(=O)CC=CC1=C[C@H]1O[C@]3([C@@H]4C[C@]5(C)C(=O)O[C@H]4C[C@@]5(C)O)CC[C@@]4(O3)[C@H]1[C@@H]2CC[C@]4(C)O | > 10 | > 10 |  |  |  | 2 to 10 | 2 to 10 | 2 to 10 | 2 to 10 |  | 
> 10 | > 10 | > 10 | > 10 |  |  |  |  | CC1=C(C)C(=O)O[C@@H]([C@]2(C)OC(O)[C@]34CC[C@H]5[C@@H]([C@H](O)C=C6C=CCC(=O)[C@@]65C)[C@@H]3CC[C@H]24)C1 (stereo not given in full) | > 10 | > 10 |  |  |  | 2 to 10 | 2 to 10 | 2 to 10 | 2 to 10 |  | 
> 10 | > 10 | > 10 | > 10 |  |  |  |  | CC1=C(C)C(=O)O[C@@H]([C@]2(C)OC(O)[C@]34CC[C@H]5[C@@H]([C@@H](O)C=C6[C@@H](O)C=CC(=O)[C@@]65C)[C@@H]3CC[C@H]24)C1 (mixture of isomers) | > 10 | > 10 | > 10 | 2 - 10 | 2 - 10 | 2 to 10 | 2 to 10 | 2 to 10 | 2 to 10 |  | 
 |  |  |  | 0.0015 | 0.196 | 0.0016 | 0.0042 | CC(=O)O[C@H]1C(=O)[C@@]2(C)[C@H]([C@H](OC(=O)c3ccccc3)[C@]3(O)C[C@H](OC(=O)[C@H](O)[C@@H](NC(=O)c4ccccc4)c4ccccc4)C(C)=C1C3(C)C)[C@]1(OC(C)=O)CO[C@@H]1C[C@@H]2O [PACLITAXEL] |  |  |  |  |  |  |  |  |  | 128 | 2.6
 |  |  |  | 0.0009 | 2.05 | 0.0008 | 0.001 | CC[C@]1(O)C[C@@H]2CN(CCc3c([nH]c4ccccc34)[C@@](C(=O)OC)(c3cc4c(cc3OC)N(C)[C@H]3[C@@](O)(C(=O)OC)[C@H](OC(C)=O)[C@]5(CC)C=CCN6CC[C@]43[C@@H]65)C2)C1 [VINBLASTINE] |  |  |  |  |  |  |  |  |  | 2388 | 1.3
